Compound activity: PubChem, several laboratories
NSD2 HMT inh: NSD2 histone methyltransferase inhibitors, primary screen, biochemical, AlphaScreen, single concentration, set 2. Histone-lysine N-methyltransferase NSD2 (Homo sapiens), O96028. NSD2 peptide methylation, 120 min. inhibition, % at 12.5 µM. 310,000 tested, 0.54% active; in the data active = inhibition above about 50%
UCH37 inh: inhibitors of human UCH37 deubiquitinase, primary screen, biochemical, Ub-AMC cleavage, fluorescence. Ubiquitin carboxyl-terminal hydrolase isozyme L5 (Homo sapiens), Q9Y5K5. 330,000 tested, 0.33% active. purified proteasome/UCH37. inhibition, % (concentration not given with the values);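 active = mean inhibition over replicate wells above about 20%, limit read from the data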
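system = Proteasome-associated human UCH37 deubiquitinase | amount = 0.15 nM proteasome as dispensed | medium = pH 7.4 Tris-HCl (50 mM) with ovalbumin, ATP-MgCl2, DTT | incubation = 30 min preincubation with enzyme, 25 min cleavage at room temperature | detection = AMC fluorescence 355/460 nm | read-out basis = percent inhibition | controls = no-proteasome and no-compound wells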
CASP6 VEID inh: human caspase-6 inhibitors, primary screen, biochemical, VEID-R110 fluorescence, single point, set 2 | purified caspase-6, Z-VEID-R110 cleavage fluorescence | AID 686996, 2013 | 350,000 tested, 0.53% active | inhibition, % at 12.5 µM | P55212;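 active = mean inhibition across replicates at least about 35%, with every replicate also reaching that limit, limit read from the data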
Target sequence (P55212 24-179 limits assumed): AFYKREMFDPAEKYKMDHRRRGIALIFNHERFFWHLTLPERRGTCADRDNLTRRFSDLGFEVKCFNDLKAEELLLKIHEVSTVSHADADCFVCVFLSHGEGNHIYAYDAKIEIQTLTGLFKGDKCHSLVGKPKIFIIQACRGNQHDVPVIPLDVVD
Target sequence (P55212 194-293 limits assumed): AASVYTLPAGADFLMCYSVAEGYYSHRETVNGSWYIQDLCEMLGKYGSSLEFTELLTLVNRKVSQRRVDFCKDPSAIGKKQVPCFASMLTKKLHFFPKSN
FGF22 binding: binders of human FGF22 protein, primary screen, FGF22 synaptogenesis inhibitor project, biophysical, thermal shift, single point; Fibroblast growth factor 22 (Homo sapiens), Q9HCT0; recombinant FGF22 thermal shift, SYPRO orange fluorescence; percent of sucrose octasulfate shift, DMSO zero; activity (Tm shift, normalised), % at 9.99 µM; 340,000 tested, 1.5% active; AID 651658, 2012;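 active = mean Tm shift, scaled 0 neutral to 100 positive control, at about 1.3% or above, every replicate too, limit read from the data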
Target sequence (Q9HCT0 whole entry, looked up): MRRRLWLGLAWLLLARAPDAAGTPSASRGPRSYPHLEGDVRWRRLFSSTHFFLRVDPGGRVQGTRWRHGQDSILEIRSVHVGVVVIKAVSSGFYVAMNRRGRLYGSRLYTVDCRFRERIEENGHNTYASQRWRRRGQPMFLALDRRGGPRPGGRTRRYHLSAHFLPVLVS
SIRT5 block: SIRT5 desuccinylase inhibitors, primary screen, biochemical, fluorescence imaging, single point, set 5; Purified SirT5, succinyl-peptide AMC, trypsin-coupled fluorescence; inhibition, % at 15 µM; 330,000 tested, 1.1% active; NAD-dependent protein deacylase sirtuin-5, mitochondrial (Homo sapiens), Q9NXA8; AID 652115, 2013; in the data active = inhibition above about 15%
Large screens that a line does not name were inactive. This is a sample that favours compounds with a hit; in the whole collection about 2.6% have one here.

CCC(=O)Nc1ccc2c(c1)OC[C@H](C)N(C(=O)COC)C[C@@H](C)[C@H](OC)CN(C)C2=O	none (no result: NSD2 HMT inh, UCH37 inh)
Cc1nn2c(N3CCN(C)CC3)cc(C(C)(C)C)nc2c1-c1ccccc1	SIRT5 block 15
Cc1ccc(NC(=O)c2cccc(Cl)c2)nc1	none (no result: CASP6 VEID inh, FGF22 binding, SIRT5 block)
Cc1cc(OCc2nnc(SC(C)C(=O)O)n2Cc2ccccc2)ccc1Cl (configuration not stated)	SIRT5 block 24 (no result: CASP6 VEID inh)
COc1ccc(NC(=O)Nc2ccc3c(c2)C(=O)N([C@H](C)CO)C[C@@H](C)[C@@H](CN(C)Cc2ccccc2)OCCCC[C@H](C)O3)cc1	SIRT5 block 21 (no result: NSD2 HMT inh, UCH37 inh)
C[C@@H]1CN([C@H](C)CO)C(=O)c2cccc(NC(=O)Nc3ccc(C(F)(F)F)cc3)c2O[C@H]1CN(C)S(=O)(=O)c1cccs1	SIRT5 block 17 (no result: NSD2 HMT inh)
NC(=N\N=Cc1ccccc1)/C(N)=N/N=Cc1ccccc1	FGF22 binding 44 (no result: SIRT5 block)
Cc1cccc(OCC(=O)NN=Cc2cccn2C)c1	none (no result: NSD2 HMT inh, CASP6 VEID inh, FGF22 binding, SIRT5 block)
O=C(C[C@@H]1C[C@H]2c3cc(NC(=O)C4CCC4)ccc3O[C@H]2[C@H](CO)O1)NCc1ccc(-c2ccccc2)cc1	SIRT5 block 25 (no result: NSD2 HMT inh, UCH37 inh)
COc1cccc(CNC(=O)C[C@H]2CC[C@H](NC(C)=O)[C@H](CO)O2)c1	none (no result: NSD2 HMT inh, UCH37 inh)
COc1cc(C2CC(=O)c3c(ccc4ccccc34)N2)ccc1O (configuration not stated)	none (no result: CASP6 VEID inh, FGF22 binding, SIRT5 block)
CCOC(=O)c1c(C)[nH]c(C)c1C(=O)COC(=O)c1cc(OC)cc(OC)c1	FGF22 binding 59
Cc1ccc(CN2CCN(Cc3cnn(-c4ccc(Cl)cc4)c3)CC2CCO)o1 (configuration not stated)	SIRT5 block 26 (no result: NSD2 HMT inh)
Cc1ccc(S(=O)(=O)N(C)C[C@H]2Oc3cc(C#Cc4ccncc4)ccc3S(=O)(=O)N([C@@H](C)CO)C[C@@H]2C)cc1	none (no result: NSD2 HMT inh, UCH37 inh)
COc1ccccc1CN1[C@@H]2CN(C(=O)c3ccc(F)cc3)c3ccccc3[C@@H]2[C@@H]1CO	none (no result: NSD2 HMT inh, UCH37 inh)
CCN1CCN(C(=O)/C=C/c2ccc(F)cc2)CC1	SIRT5 block 18
O=C(c1cnccn1)N1CC(=O)N2[C@H](C1)[C@H](c1ccc(C#CC3CC3)cc1)[C@@H]2CO	none (no result: NSD2 HMT inh, UCH37 inh, FGF22 binding)
C[n+]1cc(C(=O)N2CCCCC2)ccc1/C=C/c1c[nH]c2ccccc12	UCH37 inh 23.5
C[C@@H]1CN([C@H](C)CO)C(=O)c2cc(C#C[C@@H](C)O)cnc2O[C@H]1CN(C)Cc1cccc(C(=O)O)c1	none (no result: NSD2 HMT inh, UCH37 inh)
COc1ccccc1NC(=O)Nc1ccc2c(c1)C(=O)N(C)C[C@H](OC)[C@H](C)CN(C)[C@H](C)CO2	SIRT5 block 19 (no result: NSD2 HMT inh, UCH37 inh, CASP6 VEID inh, FGF22 binding)
CC(/C=C/C=C/c1ccccc1)=NNC(=O)c1cccnc1	UCH37 inh 24 (no result: NSD2 HMT inh, CASP6 VEID inh, FGF22 binding, SIRT5 block)
CCN1CCN(C(=O)/C=C/c2ccc(OC)cc2)CC1	none
Cc1[nH]c(=O)[nH]c(=O)c1Cc1cccc2ccccc12	FGF22 binding 43
CC[C@@]1(C(=O)OC)N[C@H](CN(C)C(C)=O)[C@@H]2C(=O)N(Cc3ccccc3)C(=O)[C@@H]21	FGF22 binding 44 (no result: NSD2 HMT inh, SIRT5 block)
C[C@@H](NC(=O)C[C@H]1CC[C@@H]2[C@H](COC[C@@H](O)CN2C(=O)Nc2cccc(Cl)c2)O1)c1ccccc1	none (no result: NSD2 HMT inh, UCH37 inh)
O=CN/C=C/c1cc(O)ccc1O	CASP6 VEID inh 70 (no result: NSD2 HMT inh, SIRT5 block)
C[C@H]1CN([C@@H](C)CO)C(=O)c2cc(NC(=O)CCCCCC(=O)Nc3ccccc3N)ccc2O[C@H]1CN(C)S(=O)(=O)c1cn(C)cn1	none (no result: NSD2 HMT inh, UCH37 inh, CASP6 VEID inh, SIRT5 block)
CC(Sc1nnc(COc2ccc(Cl)cc2)n1Cc1ccccc1)C(=O)O (configuration not stated)	none (no result: FGF22 binding)
Cc1ccc(C(=O)N/C(=C\c2ccco2)C(=O)NCCN2CCCCC2)cc1C	none
O=C(O)c1cnn(-c2nc(-c3cccc(F)c3)cs2)c1C(F)(F)F	none
Cc1ccc(NC(=O)COC(=O)C2=COCCO2)cc1	none (no result: NSD2 HMT inh, CASP6 VEID inh, FGF22 binding, SIRT5 block)
CCOc1cc(/C=C2\SC(=O)N(CC(=O)Nc3ccccc3F)C2=O)cc([N+](=O)[O-])c1O	UCH37 inh 22.9
Cc1[nH]n(-c2ccccc2)c(=O)c1C=Nc1ccccn1	none (no result: NSD2 HMT inh, CASP6 VEID inh, FGF22 binding, SIRT5 block)
COCCn1nnnc1C(c1cc2cc(C)ccc2[nH]c1=O)N1CCCCCC1 (configuration not stated)	none (no result: NSD2 HMT inh, CASP6 VEID inh, FGF22 binding, SIRT5 block)
CCNC(=O)C[C@@H]1CC[C@H]2[C@@H](COC[C@@H](O)CN2C(=O)c2cccnc2)O1	none (no result: NSD2 HMT inh, UCH37 inh)
C[C@@H]1CN([C@@H](C)CO)C(=O)c2cc(NS(=O)(=O)c3ccc(Cl)cc3)ccc2O[C@@H]1CN(C)Cc1ccc(Cl)c(Cl)c1	none (no result: NSD2 HMT inh, UCH37 inh, CASP6 VEID inh)
C=CCc1cccc(CNc2c(C)cc(C)cc2C)c1O	FGF22 binding 44
O=[N+]([O-])c1cc(C(F)(F)F)ccc1N1CCN(CCO)CC1	FGF22 binding 43
O=C(O)Cn1cc(C=NNC(=O)c2cc3cc(Br)ccc3o2)c2ccccc21	none (no result: NSD2 HMT inh, CASP6 VEID inh, FGF22 binding, SIRT5 block)
C/C(=N/NC(=O)c1cc(-c2ccc(Br)s2)[nH]n1)c1ccco1	FGF22 binding 1.4 (no result: UCH37 inh)
CCC(=O)c1ccc(OCC(=O)OCC(=O)N(C)CC(=O)Nc2ccc(F)cc2)cc1	none
O=C(Nc1ccccc1)[C@@H]1[C@@H](CO)[C@@H]2Cn3c(cccc3=O)[C@@H]2N1CC1CC1	SIRT5 block 16 (no result: NSD2 HMT inh, UCH37 inh)
C[C@@H]1CN([C@@H](C)CO)C(=O)c2cccc(NC(=O)c3nc4ccccc4s3)c2O[C@H]1CN(C)S(=O)(=O)c1ccccc1	none (no result: NSD2 HMT inh, UCH37 inh)
COC(=O)C1(Cc2cc(-c3cccc(Br)c3)no2)CCN(C(=O)OC(C)(C)C)CC1	none (no result: NSD2 HMT inh)
COc1cccc(CN2CCN(C(c3ccccc3)c3ccccc3)CC2)c1O	SIRT5 block 16
COc1ccc(/C=N/NC(=O)c2ccc(COc3cccc4cccnc34)cc2)cc1OC	FGF22 binding 43 (no result: UCH37 inh)
Cn1c(C2=C(O)CN(c3ccccc3)C2=N)nc2ccccc21	FGF22 binding 44.3
O=C(CCn1c(=S)oc2ccccc21)Nc1ccccc1F	FGF22 binding 44
Cc1ccc(S(=O)(=O)N(C)C[C@@H]2Oc3ccc(NS(=O)(=O)c4c(C)noc4C)cc3C(=O)N([C@@H](C)CO)C[C@H]2C)cc1	none (no result: NSD2 HMT inh, UCH37 inh)
COc1ccc(NC(=O)N(C)C[C@@H]2Oc3cc(C#CCC(C)C)ccc3S(=O)(=O)N([C@@H](C)CO)C[C@H]2C)cc1	SIRT5 block 31 (no result: NSD2 HMT inh, UCH37 inh)
COc1ccc(C=NNC(=O)c2ccoc2C)cc1CN1CCN(c2ccc(F)cc2)CC1	none (no result: NSD2 HMT inh, CASP6 VEID inh, FGF22 binding, SIRT5 block)
COc1cc(OC)cc(C(=O)N2CCN(Cc3ccccc3Br)CC2)c1	FGF22 binding 43
COc1cc(/C=C2/C(=O)c3cccc([N+](=O)[O-])c3C2=O)c(Br)cc1O	NSD2 HMT inh 54.6 (no result: CASP6 VEID inh, FGF22 binding, SIRT5 block)
